ChEMBL document CHEMBL1122172, “Syntheses and diuretic activity of 1,2-dihydro-2-(3-pyridyl)-3H-pyrido[2,3-d]pyrimidin-4-one and related compounds” (1982)
Values joined by “and” are separate entries in the source; they are usually repeats but may differ in a detail not shown here. Equal entries are not always repeated.

Tests used:
Assay type in all cases: functional, Urine
[1] = tested on: Rattus norvegicus; assay: Diuretic activity by measuring the urinary output at the dose of 25 mg/kg
How it was run: (§1)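 Male Sprague–Dawley rats (195–225 g) were fasted and deprived of water for 18 h. The compound was given orally, dissolved in 25 mL/kg saline; controls got saline alone. Groups of eight were housed as pairs in metabolism cages. Urine volume was read at 2 and 5 h, with total Na+, Cl− and K+ mequiv excreted. Values are mean ± SEM, N = 8.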

[2] = tested on: Rattus norvegicus; assay: Diuretic activity by measuring the urinary output at the dose of 75 mg/kg
How it was run: (§2)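 Groups of eight male Sprague–Dawley-derived rats, fasted 18 h with water ad libitum, received oral doses by dosing needle in 5% acacia–isotonic saline; the vehicle served as control. Rats were placed in metabolism cages with no food or water, and urine was collected for 5 h. Bladders were then emptied by pulling at the tail base (modified Lipschitz method).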

[3] = tested on: Rattus norvegicus; assay: Total Cl- milliequivalents excretion in diuretic test at the dose of 25 mg/kg; how it was run: as §1
[4] = tested on: Rattus norvegicus; assay: Total Cl- milliequivalents excretion in diuretic test at the dose of 75 mg/kg
[5] = tested on: Rattus norvegicus; assay: Total K+ milliequivalents excretion in diuretic test at the dose of 25 mg/kg; how it was run: as §1
[6] = tested on: Rattus norvegicus; assay: Total Na+ milliequivalents excretion in diuretic test at the dose of 25 mg/kg; how it was run: as §1
[7] = tested on: Rattus norvegicus; assay: Total Na+ milliequivalents excretion in diuretic test at the dose of 75 mg/kg
[8] = tested on: Rattus norvegicus; assay: Diuretic activity by measuring the urinary output at the dose of 100 mg/kg; how it was run: as §2
[9] = tested on: Rattus norvegicus; assay: Diuretic activity by measuring the urinary output at the dose of 400 mg/kg; how it was run: as §2
[10] = tested on: Rattus norvegicus; assay: Diuretic activity by measuring the urinary output at the dose of 50 mg/kg; how it was run: as §2
[11] = tested on: Rattus norvegicus; assay: Total Cl- milliequivalents excretion in diuretic test at the dose of 50 mg/kg
[12] = tested on: Rattus norvegicus; assay: Diuretic activity by measuring the urinary output at the dose of 150 mg/kg; how it was run: as §2
[13] = tested on: Rattus norvegicus; assay: Total Cl- milliequivalents excretion in diuretic test at the dose of 150 mg/kg
[14] = tested on: Rattus norvegicus; assay: Total K+ milliequivalents excretion in diuretic test at the dose of 150 mg/kg
[15] = tested on: Rattus norvegicus; assay: Total Na+ milliequivalents excretion in diuretic test at the dose of 150 mg/kg
[16] = tested on: Rattus norvegicus; assay: Total Cl- milliequivalents excretion in diuretic test at the dose of 27 mg/kg
How it was run: (§3)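 Oral dosing was in 25 mL/kg saline to male Sprague–Dawley rats (195–225 g) after 18 h without food or water, with saline-only controls. Groups of eight were kept two per metabolism cage. Urinary Na+, Cl− and K+ were reported as total mequiv excreted, with electrolyte analysis done externally. Values are mean ± SEM of two rats per cage, N = 8.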

[17] = tested on: Rattus norvegicus; assay: Total Cl- milliequivalents excretion in diuretic test at the dose of 81 mg/kg; how it was run: as §3
[18] = tested on: Rattus norvegicus; assay: Total Cl- milliequivalents excretion in diuretic test at the dose of 9 mg/kg; how it was run: as §3
[19] = tested on: Rattus norvegicus; assay: Total K+ milliequivalents excretion in diuretic test at the dose of 27 mg/kg; how it was run: as §3
[20] = tested on: Rattus norvegicus; assay: Total K+ milliequivalents excretion in diuretic test at the dose of 3 mg/kg; how it was run: as §3
[21] = tested on: Rattus norvegicus; assay: Total K+ milliequivalents excretion in diuretic test at the dose of 81 mg/kg; how it was run: as §3
[22] = tested on: Rattus norvegicus; assay: Total Na+ milliequivalents excretion in diuretic test at the dose of 27 mg/kg; how it was run: as §3
[23] = tested on: Rattus norvegicus; assay: Total Na+ milliequivalents excretion in diuretic test at the dose of 3 mg/kg; how it was run: as §3
[24] = tested on: Rattus norvegicus; assay: Total Na+ milliequivalents excretion in diuretic test at the dose of 81 mg/kg; how it was run: as §3
[25] = tested on: Rattus norvegicus; assay: Total Na+ milliequivalents excretion in diuretic test at the dose of 9 mg/kg; how it was run: as §3
[26] = tested on: Rattus norvegicus; assay: Diuretic activity by measuring the urinary output after 2 hr at the dose of 25 mg/kg
How it was run: (§4)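 Male Sprague–Dawley rats (195–225 g) were fasted and deprived of water for 18 h, then dosed orally with compound dissolved in 25 mL/kg saline. Controls got 25 mL/kg saline alone. Groups of eight were used, housed two rats per metabolism cage right after dosing. Urine volume was collected at 2 h and 5 h after dosing. Values are mean ± SEM per cage pair, N = 8.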

[27] = tested on: Rattus norvegicus; assay: Diuretic activity by measuring the urinary output after 2 hr at the dose of 27 mg/kg; how it was run: as §4
[28] = tested on: Rattus norvegicus; assay: Diuretic activity by measuring the urinary output after 2 hr at the dose of 3 mg/kg; how it was run: as §4
[29] = tested on: Rattus norvegicus; assay: Diuretic activity by measuring the urinary output after 2 hr at the dose of 81 mg/kg; how it was run: as §4
[30] = tested on: Rattus norvegicus; assay: Diuretic activity by measuring the urinary output after 2 hr at the dose of 9 mg/kg; how it was run: as §4
[31] = tested on: Rattus norvegicus; assay: Diuretic activity by measuring the urinary output after 5 hr at the dose of 25 mg/kg; how it was run: as §4
[32] = tested on: Rattus norvegicus; assay: Diuretic activity by measuring the urinary output after 5 hr at the dose of 27 mg/kg; how it was run: as §4
[33] = tested on: Rattus norvegicus; assay: Diuretic activity by measuring the urinary output after 5 hr at the dose of 3 mg/kg; how it was run: as §4
[34] = tested on: Rattus norvegicus; assay: Diuretic activity by measuring the urinary output after 5 hr at the dose of 81 mg/kg; how it was run: as §4
[35] = tested on: Rattus norvegicus; assay: Diuretic activity by measuring the urinary output after 5 hr at the dose of 9 mg/kg; how it was run: as §4
[36] = tested on: Rattus norvegicus; assay: Total K+ milliequivalents excretion in diuretic test at the dose of 9 mg/kg; how it was run: as §3
[37] = tested on: Rattus norvegicus; assay: Total Cl- milliequivalents excretion in diuretic test at the dose of 3 mg/kg; how it was run: as §3
[38] = tested on: Rattus norvegicus; assay: Total K+ milliequivalents excretion in diuretic test at the dose of 50 mg/kg
[39] = tested on: Rattus norvegicus; assay: Total Na+ milliequivalents excretion in diuretic test at the dose of 50 mg/kg
[40] = tested on: Rattus norvegicus; assay: Diuretic activity by measuring the urinary output at the dose of 20 mg/kg; how it was run: as §2
[41] = tested on: Rattus norvegicus; assay: Diuretic activity by measuring the urinary output at the dose of 40 mg/kg; how it was run: as §2
[42] = tested on: Rattus norvegicus; assay: Total K+ milliequivalents excretion in diuretic test at the dose of 75 mg/kg

CC(C)c1ccc(C2NC(=O)c3cccnc3N2)cc1 (stereo not given)
Control [1]: 137% | Control [2]: 114% | Excretion [3]: 1.6 m equiv | Excretion [4]: 1.4 m equiv | Excretion [5]: 0.6 m equiv | Excretion [6]: 1.5 m equiv | Excretion ([7]; 75 mg/kg): 1.3 m equiv and 0.6 m equiv

O=C1NC(c2ccco2)Nc2ncccc21 (stereo not given)
Control [8]: 194% | Control [1]: 121% | Control [9]: 193%

CN1C(=O)c2cccnc2NC1c1cccnc1 (stereo not given)
Control [2]: 149% | Excretion [4]: 1.7 m equiv

Cn1cccc1C1NC(=O)c2cccnc2N1 (stereo not given)
Control [1]: 124% | Control [10]: 113% | Excretion [3]: 1.4 m equiv | Excretion [11]: 1 m equiv | Excretion [5]: 0.3 m equiv | Excretion [6]: 1.5 m equiv

CC1(C(=O)NCc2cccnc2)NC(=O)c2ccccc2N1 (stereo not given)
Control [12]: 120% | Excretion [13]: 1.5 m equiv | Excretion [14]: 0.5 m equiv | Excretion [15]: 1.4 m equiv

O=C1NC(c2cccnc2)Nc2ncccc21 (stereo not given)
Control [8]: 220% | Control [1]: 221% | Control [9]: 185% | Excretion [3]: 2.8 m equiv | Excretion [16]: 2.6 m equiv | Excretion [17]: 2.6 m equiv | Excretion [18]: 1.3 m equiv | Excretion [5]: 0.6 m equiv | Excretion [19]: 0.6 m equiv | Excretion [20]: 0.4 m equiv | Excretion [21]: 0.4 m equiv | Excretion [6]: 2.5 m equiv | Excretion [22]: 2.2 m equiv | Excretion [23]: 1.4 m equiv | Excretion [24]: 2.6 m equiv | Excretion [25]: 1.1 m equiv | Excretion [26]: 8 mL | Excretion [27]: 10.4 mL | Excretion [28]: 4.4 mL | Excretion [29]: 6 mL | Excretion [30]: 3 mL | Excretion [31]: 21 mL | Excretion [32]: 20.1 mL | Excretion [33]: 8.1 mL | Excretion [34]: 19.6 mL | Excretion [35]: 7.6 mL | Excretion [36]: 0.4 m equiv | Excretion [37]: 1.6 m equiv

Nc1ccc(C2NC(=O)c3cccnc3N2)cc1 (stereo not given)
Control [10]: 128% | Excretion [11]: 1.5 m equiv | Excretion [38]: 0.5 m equiv | Excretion [39]: 1.5 m equiv

Oc1nc(-c2ccco2)nc2ncccc12
Control [8]: 212% | Control [1]: 167% | Control [9]: 36%

CN(C)C(=O)C1(C)NC(=O)c2ccccc2N1 (stereo not given)
Control [12]: 100% | Excretion [13]: 1.4 m equiv | Excretion [14]: 0.4 m equiv | Excretion [15]: 1.1 m equiv

O=C1NC(c2ccccc2)Nc2ncccc21 (stereo not given)
Control [1]: 114% | Control [2]: 146% | Excretion [3]: 1.4 m equiv | Excretion [4]: 1.8 m equiv | Excretion [5]: 0.5 m equiv | Excretion [6]: 1.3 m equiv

O=C1NC(c2ccc([N+](=O)[O-])cc2)Nc2ncccc21 (stereo not given)
Control [1]: 110% | Control [2]: 115% | Excretion [3]: 1.3 m equiv | Excretion [4]: 1.7 m equiv | Excretion [5]: 0.4 m equiv | Excretion [6]: 1.2 m equiv | Excretion ([7]; 75 mg/kg): 1.5 m equiv and 0.6 m equiv

O=C1NC(c2cc(Br)co2)Nc2ncccc21 (stereo not given)
Control [8]: 94% | Control [1]: 101% | Control [9]: 110%

CN1C(=O)c2cccnc2NC1c1ccco1 (stereo not given)
Control [8]: 233% | Control [1]: 209% | Control [9]: 95% | Excretion [3]: 1.8 m equiv | Excretion [5]: 0.8 m equiv | Excretion [6]: 1.8 m equiv | Excretion [26]: 4.6 mL | Excretion [31]: 12.2 mL

O=C1NC(c2cccnc2)Nc2[nH]cnc21 (stereo not given)
Control [1]: 138% | Excretion [3]: 1.3 m equiv | Excretion [5]: 0.6 m equiv | Excretion [6]: 1.4 m equiv

NS(=O)(=O)c1cc(C(=O)O)c(NCc2ccco2)cc1Cl [FUROSEMIDE]
Control [40]: 444% | Control [41]: 517%

O=C1NC(c2ccc(C(F)(F)F)cc2)Nc2ncccc21 (stereo not given)
Control [1]: 106% | Control [2]: 98% | Excretion [3]: 1.4 m equiv | Excretion [4]: 1.3 m equiv | Excretion [5]: 0.4 m equiv | Excretion [6]: 1.3 m equiv | Excretion ([7]; 75 mg/kg): 1.2 m equiv and 0.4 m equiv

COC(OC)C1(C)NC(=O)c2ccccc2N1 (stereo not given)
Control [1]: 118% | Excretion [3]: 1.2 m equiv | Excretion [5]: 0.4 m equiv | Excretion [6]: 1.2 m equiv

O=C1NC(c2cccnc2)Nc2nccnc21 (stereo not given)
Control [2]: 97% | Excretion [4]: 1.2 m equiv | Excretion [42]: 0.4 m equiv | Excretion [7]: 1.2 m equiv

O=C1NC(c2cccnc2)Nc2ccccc21 (stereo not given)
Control [1]: 96% | Excretion [3]: 1.1 m equiv | Excretion [5]: 0.4 m equiv | Excretion [6]: 1 m equiv
